Experiments:
Phosphodiesterase 4 [1] = target: T1, Phosphodiesterase 4 (Homo sapiens, UniProt P27815+Q08499+Q07343+Q08493); assay: Inhibition of PDE4 enzyme from U937 cells; format: cell-based; details: u-937
Summary of the method: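 Crude PDE4 from U937 cells: lysate supernatant run on Sephacryl S-200, rolipram-sensitive fractions pooled. Assay in 50 mM Tris-HCl pH 7.5, 5 mM MgCl2, 1 µM cAMP (1% 3H-cAMP), varying inhibitor, <15% substrate consumed; 30 °C, 30 min. Boiled, snake-venom treated, AG1-X8 resin, aqueous phase counted. Duplicates, % of control; IC50 by variable-slope nonlinear regression, three independent experiments.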

PBMC [2] = assay: (§1) Inhibition of LPS stimulated Tumor Necrosis Factor-alpha (TNF-alpha) release by human PBMC; format: functional, cell-based
Phosphodiesterase 4 [3] = target: T1, Phosphodiesterase 4; assay: Inhibition of phosphodiesterase 4 from U937 cells; format: cell-based; details: u-937
PBMC [4] = assay: Inhibition of LPS stimulated Tumor Necrosis Factor-alpha (TNF-alpha) release by human PBMC, cytotoxic at 10 and 100 uM; format: functional, cell-based
PBMC [5] = assay: as §1

SMILES	IC50 (Phosphodiesterase 4 [1])	IC50 (Phosphodiesterase 4 [3])	IC50 (PBMC [2])	IC50 (PBMC [4])	IC50 (PBMC [5])
CCOc1cc(C(CC#N)N2C(=O)c3ccccc3C2=O)ccc1OC (configuration not stated)	130 nM	–	120 nM	–	–
O=C1CCC(N2C(=O)c3ccccc3C2=O)C(=O)N1 (configuration not stated) [THALIDOMIDE]	> 500000 nM	–	~200000 nM	–	–
CCOc1cc(C(CC(=O)OC)N2C(=O)c3c(F)c(F)c(F)c(F)c3C2=O)ccc1OC (configuration not stated)	–	2200 nM	–	380 nM	–
COc1ccc(C(CC(N)=O)N2C(=O)c3ccccc3C2=O)cc1OC1CCCC1 (configuration not stated) [CDC-801]	1100 nM	–	2500 nM	–	–
COC(=O)CC(c1ccc(OC)c(OC2CC3CCC2C3)c1)N1C(=O)c2ccccc2C1=O (configuration not stated)	740 nM	–	2400 nM	–	–
COc1ccc(C2CNC(=O)C2)cc1OC1CCCC1 (configuration not stated) [ROLIPRAM]	–	–	–	–	150 nM
COc1ccc(C(CC(N)=O)N2C(=O)c3ccccc3C2=O)cc1OC (configuration not stated)	9400 nM	–	13000 nM	–	–
COC(=O)CC(c1ccc(OC)c(OC)c1)N1C(=O)c2ccccc2C1=O (configuration not stated)	2500 nM	–	2900 nM	–	–
CCOc1cc(C(CC(=O)OC)N2C(=O)c3ccccc3C2=O)ccc1OC (configuration not stated)	230 nM	–	700 nM	–	–

Second part, led by results:

IC50 (Phosphodiesterase 4 [1])	IC50 (Phosphodiesterase 4 [3])	SMILES	IC50 (PBMC [2])	IC50 (PBMC [4])	IC50 (PBMC [5])
–	4700 nM	COC(=O)CC(c1ccc(OC)c(OC)c1)N1C(=O)c2c(F)c(F)c(F)c(F)c2C1=O (configuration not stated)	–	260 nM	–
1700 nM	–	COC(=O)CC(c1ccc(OC)c(OC2CCCC2)c1)N1C(=O)c2ccccc2C1=O (configuration not stated)	1600 nM	–	–
350 nM	–	COc1ccc(C(CC#N)N2C(=O)c3ccccc3C2=O)cc1OC1CCCC1 (configuration not stated)	1600 nM	–	–
1300 nM	–	COc1ccc(C(CC#N)N2C(=O)c3ccccc3C2=O)cc1OC (configuration not stated)	1700 nM	–	–
2000 nM	–	CCOc1cc(C(CC(N)=O)N2C(=O)c3ccccc3C2=O)ccc1OC (configuration not stated)	2700 nM	–	–
